Data reported in ChEMBL document CHEMBL3244005, “Troponoids. 3. Synthesis and antiallergy activity of N-troponyloxamic acid esters” (J Med Chem, 1979).

What was measured:
Assay type in all cases: functional
[1] = system: Rattus norvegicus; experiment: Antiallergic activity in Sprague-Dawley CD rat assessed as inhibition of passive anaphylaxis-induced hind paw edema at 30 mg/kg, ip relative to control; details: Rattus norvegicus, Sprague-Dawley CD, ip, route intraperitoneal
Summary of the method: (§1)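 Passive anaphylaxis (reaginic antibody) induced in rat hind paw: serum with reaginic antibody injected into left hind paw; antigen given intravenously 24 h later. Paw volume measured by mercury displacement; activity read as inhibition of paw edema versus controls. Test compounds given ip or po. Inhibition of 35% or more considered significant by Student's t test (p < 0.05).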

[2] = system: Rattus norvegicus; experiment: Antiallergic activity in Sprague-Dawley CD rat assessed as inhibition of passive anaphylaxis-induced hind paw edema at 30 mg/kg, po relative to control; details: Rattus norvegicus, Sprague-Dawley CD, po; summary of the method: as §1
[3] = system: Rattus norvegicus; experiment: Antiallergic activity in Sprague-Dawley CD rat assessed as inhibition of passive anaphylaxis-induced hind paw edema at 100 mg/kg, po relative to control; details: Rattus norvegicus, Sprague-Dawley CD, po; summary of the method: as §1
[4] = system: Rattus norvegicus; experiment: Antiallergic activity in Sprague-Dawley CD rat assessed as inhibition of passive anaphylaxis-induced hind paw edema at 10 mg/kg, ip relative to control; details: Rattus norvegicus, Sprague-Dawley CD, ip, route intraperitoneal; summary of the method: as §1

Structure (SMILES)	inhibition in vivo at 30 mg/kg [1] [%]	inhibition in vivo at 30 mg/kg [2] [%]	inhibition in vivo at 100 mg/kg [3] [%]	inhibition in vivo at 10 mg/kg [4] [%]
O=C(O)COC(=O)C(=O)Nc1cccccc1=O	93	45	50	66
CC(C)(C)OC(=O)C(=O)Nc1cccccc1=O	79	47	82	
COC(=O)C(=O)Nc1ccc(OC)c(=O)cc1	36			
CCOC(=O)C(=O)Nc1c(Oc2ccccc2)ccccc1=O	0		20	
CCOC(=O)C(=O)Nc1ccc(Cl)ccc1=O	27		25	
CCOC(=O)C(=O)Nc1ccc(O)c(=O)cc1	10			
O=C(Nc1cccccc1=O)C(=O)Oc1ccccc1	73	31	71	68
O=C(O)c1cc(=O)c2c(OCC(O)COc3cccc4oc(C(=O)O)cc(=O)c34)cccc2o1 [CROMOLYN SODIUM]	77			62
CCOC(=O)C(=O)Nc1ccccc(N(C)C(=O)C(=O)OCC)c1=O	51	6	0	26
